For data set [1] the following is noted: 1 mg/kg i.v.; SD rats plasma; ref [25]; cited from earlier work.
A further data set has as its system SW620. The data set is described as follows: Cell viability assay. The format is cell-based. The note with it: Homo sapiens, SW-620, 72 h, read-out: IC50 (mean ± SD).
The next data set deals with RKO. The data set is described as follows: Cell viability assay. The format is cell-based, Human.
The next data set concerns HCT-116 and RKO cells. In words: Western blotting of neddylation, CRLs substrates and DNA damage markers. The format is cell-based, Human. The note with it: 24 h. The method, boiled down: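 HCT-116 and RKO cells were treated with test compound or a reference NAE inhibitor; DNA damage markers (γH2AX, p-Chk1 Ser317, p-Chk2 T68) were read after 24 h. Lysis was in SDS buffer (50 mM Tris-HCl pH 6.8, 2% SDS, 100 mM DTT) with 10 min boiling. Lysates were run on 10% gels at 150 V for 1 h, blocked in 5% milk/TBST, and probed with primaries at 1:1000 and HRP secondaries. Three repeats.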

The next data set has as its system PC-3. In words: Cell viability assay. In kind it is cell-based. To be noted: Homo sapiens, PC-3, 72 h, read-out: IC50 (mean ± SD).
Another data set concerns NOMO-1. In words: Cell viability assay. In kind it is cell-based. The note with it: Homo sapiens, NOMO-1, 72 h, read-out: IC50 (mean ± SD).
The test system of a further data set is Capan-1. In words: Cell viability assay. In kind it is cell-based. To be noted: Homo sapiens, CAPAN-1, 72 h, read-out: IC50 (mean ± SD).
The subject of another data set is MV-4-11. The data set is described as follows: Cell viability assay. In kind it is cell-based. The note with it: Homo sapiens, MV4-11, 72 h, read-out: IC50 (mean ± SD).
Another data set has as its system SW480. The data set is described as follows: Cell viability assay. The format is cell-based. To be noted: Homo sapiens, SW480, 72 h, read-out: IC50 (mean ± SD).
Another data set deals with G-361. In words: Cell viability assay. The note with it: Homo sapiens, G-361, 72 h, read-out: IC50 (mean ± SD). The format is cell-based.
In another data set the test system is HGC-27. The data set is described as follows: Cell viability assay. The format is cell-based. To be noted: Homo sapiens, HGC-27, 72 h, read-out: IC50 (mean ± SD).
The next data set has as its system TOV-112D. In words: Cell viability assay. In kind it is cell-based. The note with it: Homo sapiens, TOV112D, 72 h, read-out: IC50 (mean ± SD).
The test system of another data set is KG-1. The data set is described as follows: Cell viability assay. The format is cell-based. The note with it: Homo sapiens, KG-1, 72 h, read-out: IC50 (mean ± SD).
Another data set relates to Jurkat, Clone E6-1. The data set is described as follows: Cell viability assay. In kind it is cell-based. The note with it: Homo sapiens, 72 h, read-out: IC50 (mean ± SD).
The next data set deals with SUIT-2. The data set is described as follows: Cell viability assay. The format is cell-based. The note with it: Homo sapiens, SUIT-2, 72 h, read-out: IC50 (mean ± SD).
The subject of a further data set is LNCaP. In words: Cell viability assay. The note with it: Homo sapiens, 72 h, read-out: IC50 (mean ± SD). The format is cell-based.
Another data set relates to NCI-H226. In words: Cell viability assay. The note with it: Homo sapiens, NCI-H226, 72 h, read-out: IC50 (mean ± SD). The format is cell-based.
The test system of data set [2] is panel of 28 human cancer cell lines. The data set is described as follows: Cell viability assay, whole panel. The format is cell-based. To be noted: 72 h, read-out: Average IC50 over the cell line panel.
The next data set concerns HCT 15. In words: Cell viability assay. In kind it is cell-based. The note with it: Homo sapiens, HCT-15, 72 h, read-out: IC50 (mean ± SD).
A further data set has as its system DU 145. In words: Cell viability assay. The format is cell-based. The note with it: Homo sapiens, DU-145, 72 h, read-out: IC50 (mean ± SD).
Data set [3] is described as follows: Plasma pharmacokinetic studies. In kind it is in vivo, Sprague-Dawley (SD) rats. The note with it: male, Sprague-Dawley, rat, 3 mg/kg. The method, boiled down:
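Male Sprague-Dawley rats (200–250 g) were fasted 12 h and dosed with test compound or reference at 1 mg/kg i.v. or 3 mg/kg p.o. The i.v. vehicle was DMSO/EtOH/PEG300/NaCl (5/5/40/50); the p.o. vehicle was DMSO/0.5% HPMC (5/95). Blood was sampled over time and assayed by LC/MS/MS. Three animals per time point; non-compartmental analysis.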

The next data set relates to OVCAR-8. The data set is described as follows: Cell viability assay. In kind it is cell-based. To be noted: Homo sapiens, OVCAR-8, 72 h, read-out: IC50 (mean ± SD).
The subject of another data set is SW48. In words: Cell viability assay. The format is cell-based. The note with it: Homo sapiens, SW48, 72 h, read-out: IC50 (mean ± SD).
Another data set has as its system COLO 205. In words: Cell viability assay. The format is cell-based. The note with it: Homo sapiens, COLO 205, 72 h, read-out: IC50 (mean ± SD).
The subject of the next data set is Panc 02.03. The data set is described as follows: Cell viability assay. In kind it is cell-based. To be noted: Homo sapiens, Panc 02.03, 72 h, read-out: IC50 (mean ± SD).
A further data set relates to HT-29. The data set is described as follows: Cell viability assay. The format is cell-based. The note with it: Homo sapiens, HT-29, 72 h, read-out: IC50 (mean ± SD).
For a further data set, the system named is MIA PaCa-2. The data set is described as follows: Cell viability assay. To be noted: Homo sapiens, MIA PaCa-2, 72 h, read-out: IC50 (mean ± SD). The format is cell-based.
The next data set relates to CHL-1. In words: Cell viability assay. To be noted: Homo sapiens, CHL-1, 72 h, read-out: IC50 (mean ± SD). The format is cell-based.
The next data set concerns HCT-116. The data set is described as follows: Cell viability assay. In kind it is cell-based, Human.
For another data set, the system named is NCI-N87. The data set is described as follows: Cell viability assay. The format is cell-based. The note with it: Homo sapiens, NCI-N87, 72 h, read-out: IC50 (mean ± SD).
The next data set concerns THP-1. In words: Cell viability assay. In kind it is cell-based. The note with it: Homo sapiens, THP-1, 72 h, read-out: IC50 (mean ± SD).

These results are taken from publication PMC9352467 (Neoplasia (New York, N.Y.), 2022).

Marks after values point to notes of the source that are not given here.

In the case of `NS(=O)(=O)OC[C@@H]1C[C@@H](n2ccc3c(N[C@H]4CCc5ccccc54)ncnc32)C[C@@H]1O` [MLN4924], the AUClast in [1] is reported as 560^a ng*h/mL. Further, in data set [1], the CL was 29.70^a mL/min/kg. For the same compound, in [1], the T1/2 was 0.71^a h. Also, the Vss_obs in data set [1] is 1783^a mL/kg. In addition, the IC50 came out at 5550 ± 2370 nM in the data set with SW620; 150 ± 26.4 nM with RKO (Homo sapiens, 72 h, read-out: IC50 (mean ± SD)); 2430 ± 1050 nM in the data set on PC-3; 627 ± 77.8 nM in the data set on NOMO-1; 96.5 ± 10.1 nM in the data set with Capan-1; 121 ± 1.79 nM in the data set with MV-4-11. Also, the IC50 was 1090 ± 91.7 nM in the data set with SW480; 1430 ± 684 nM with G-361; 98.5 ± 28.3 nM in the data set with HGC-27; 229 ± 104 nM with TOV-112D; 936 ± 258 nM in the data set on KG-1; 284 ± 95.6 nM with Jurkat, Clone E6-1. The IC50 in the data set on SUIT-2 is 204 ± 29.1 nM; in the data set with LNCaP, 52.5 ± 13.4 nM; with NCI-H226, 1040 ± 624 nM; in [2] it was 647 nM; in the data set with HCT 15, 294 ± 80.3 nM; with DU 145, 86.5 ± 15.1 nM. Also, the IC50 in the data set on OVCAR-8 stood at 541 ± 64.2 nM; in the data set on SW48, 79.5 ± 23.1 nM; with COLO 205 it was 54.2 ± 2.47 nM; in the data set on Panc 02.03, 356 ± 39.1 nM; in the data set with HT-29 it was 296 ± 32.3 nM; in the data set on MIA PaCa-2, 109 ± 16.1 nM. Further, the IC50 was determined as 320 ± 122 nM in the data set with CHL-1; 60.8 ± 11.7 nM with HCT-116 (Homo sapiens, HCT-116, 72 h, read-out: IC50 (mean ± SD)); 865 ± 77.5 nM in the data set with NCI-N87; 60.1 ± 32.2 nM with THP-1. Also, the “DNA damage (γH2AX levels)” value in the data set on HCT-116 and RKO cells was “accumulation of DNA double-strand breaks”. The compound further returned a bioavailability in data set [3] (oral) of 12.4%. Besides, in data set [3] (po), the AUC(0-t) amounted to 208 ng·h/mL. For the same compound, the Cmax in data set [3] (po) was 64 ng/mL. For the same compound, the time to peak (Tmax) in data set [3] (po) was 0.92 h. In addition, the half-life in [3] (po) is 5.5 h.
For `CCOc1cccc(F)c1C#Cc1cn([C@@H]2O[C@H](CNS(N)(=O)=O)[C@@H](O)[C@H]2O)c2ncnc(N)c12` [TAS4464], the “sensitivity of cell proliferation” value was “profoundly sensitive” in the data set with RKO (Supplemental Figure 1b) and “profoundly sensitive” in the data set on HCT-116 (HCT-116, Supplemental Figure 1b).
